Compounds with a hit are over-represented: about 4.1% of the library has one in this group of screens.
ATG4B inh: blocks human ATG4B protease cleavage of LC3 substrate; inhibition, % at 8.33 µM; ATG4B cleavage of LC3-PLA2, NBD-HPC fluorescence, 1 h; Q9Y4P1; hit rate 0.51% among 340,000; AID 504462; in the data active means inhibition above about 40%
Target sequence (Q9Y4P1 whole entry, looked up): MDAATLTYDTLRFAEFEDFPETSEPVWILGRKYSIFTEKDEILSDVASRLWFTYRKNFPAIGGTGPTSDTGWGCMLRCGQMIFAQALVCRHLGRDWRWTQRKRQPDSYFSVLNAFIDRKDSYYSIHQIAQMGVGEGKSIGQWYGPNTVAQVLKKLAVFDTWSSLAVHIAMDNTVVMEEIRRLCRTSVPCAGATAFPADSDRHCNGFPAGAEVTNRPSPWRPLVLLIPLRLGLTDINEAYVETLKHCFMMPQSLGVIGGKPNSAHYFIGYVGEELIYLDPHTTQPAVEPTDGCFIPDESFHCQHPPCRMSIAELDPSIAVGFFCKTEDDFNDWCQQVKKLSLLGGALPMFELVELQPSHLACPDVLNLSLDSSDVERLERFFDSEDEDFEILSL
MC4R barr agon: agonists of human melanocortin 4 receptor (MC4R) beta-arrestin; activation, % at 8.9 µM; P32245; hit rate 0.98% among 360,000; AID 540308; U2OS MC4R beta-arrestin complementation, luminescence; percent of melanotan II response, DMSO zero;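 active means activation above a per-plate cutoff, the mean activation of sample wells on that plate plus 3 SD, cut at about 8% in these data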
MPTP inh: permeability transition pore inhibition. isolated mouse mitochondria, Ca2+ swelling absorbance, 30 min. inhibition, % at 10 µM. hit rate 1.4% among 360,000. AID 602449;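 active means inhibition of 50% or more, scaled per plate between neutral and stimulator controls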
MC4R antagonist: antagonists of human melanocortin 4 receptor (MC4R); MC4R-expressing cells, MTII-stimulated cAMP, LANCE TR-FRET; P32245; hit rate 0.48% among 360,000; inhibition, % at 6.5 µM;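 active means inhibition above its plate's cutoff, the mean of tested wells on that plate plus 3 SD, cut at about 29% in these data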
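System: U2OS cells stably expressing human melanocortin 4 receptor (MC4R). Reagent: Melanotan II challenge after compound preincubation. Doses: 6.5 µM. Times: 30-min compound, 1-h challenge, 1-h detection, room temperature. Measured by: TR-FRET with Eu-cAMP and labeled anti-cAMP, 671 nm. Replicates: singlicate.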
SMARCA2 activ: SMARCA2 function activation, primary screen. MG213 cells, MMTV-luciferase reporter, dexamethasone, overnight. activation, % at 9.1 µM. hit rate 1% among 370,000. AID 652017; in the data active means activation above about 7.8%
MC4R barr ag: human MC4R beta-arrestin agonism confirmation | shares compounds with MC4R barr agon | U2OS MC4R beta-arrestin recruitment, luminescence; scaled DMSO 0%, Melanotan II 100% | activation, % at 8.9 µM | AID 602192 | hit rate 31% among 2,400;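 active means mean activation across replicates above the hit cutoff set in the earlier primary screen, cut at about 8% in these data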
MOR-DOR barr ag: activates mu-delta opioid heterodimer, MC4R agonist counter-screen; shares compounds with MC4R barr agon; U2OS PathHunter beta-arrestin, beta-gal luminescence; percent of deltorphin B response, DMSO zero; activation, % at 9.2 µM; hit rate 5.8% among 2,400;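 active means mean activation across replicates exceeds the hit threshold derived in the earlier primary screen, cut at about 18% in these data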
A number is an active result; n = inactive; x = no result shown.

SMILES	ATG4B inh	MC4R barr agon	MPTP inh	MC4R antagonist	SMARCA2 activ	MC4R barr ag	MOR-DOR barr ag
O=C(CSc1cc(Cl)ccc1Cl)NC1CCCc2ccccc21 (centres undefined)	n	13	n	n	n	n	n
O=S1(=O)CCSC[C@@H](CN2CCN(c3ccccc3)CC2)N1	x	x	x	x	n	x	x
Cc1cc(C)cc(NC(=O)Nc2ccc(NC(=O)c3ccccc3O)cc2)c1	n	16	n	n	n	n	n
Cc1nn(C)c(C(=O)Nc2ccc(Br)cc2F)c1Br	n	13.3	n	n	x	n	n
COc1ccc2c(c1)CNC2CS(=O)(=O)NCc1ccc(F)cc1 (centres undefined)	x	x	x	x	n	x	x
CC(=O)c1ccc(Oc2ccc(C(C)=O)cc2)cc1	n	n	n	n	n	x	x
O=C(NCCCN1CCN(c2ccccc2F)CC1)Nc1ccc(F)cc1	n	n	n	n	n	x	x
COc1ccc2cc3cc(C(=O)NCc4cccs4)oc3nc2c1	n	11	n	n	n	n	n
COC(=O)C1CN(Cc2ccc(F)cc2)CCS(=O)(=O)N1Cc1ccc(C)cc1 (centres undefined)	x	x	x	x	n	x	x
CCSc1ccc(-c2cc(NC=O)c3ncc(-c4cccc(C(=O)NCCN(C)C)c4)n3c2)cc1	x	11	n	n	n	13	n
CC(OC(=O)c1cc2sccc2n1C)C(=O)NCc1ccc2c(c1)OCO2 (centres undefined)	n	13	n	n	n	n	n
Fc1ccc(Cn2c(-c3cscn3)nc3ccccc32)c(Cl)c1	n	9.7	n	n	n	n	n
COc1cc(/C=N/NC(=S)NC2CC3CC2C2C=CCC32)ccc1O (centres undefined)	n	9.9	n	n	n	n	n
CCOC(=O)C1(Cc2cccc(OC)c2)CCN(C/C=C/c2ccccc2)CC1	n	12	n	n	n	10	n
O[C@H](COc1cccc(Cl)c1)CN1CCC(C(O)(c2ccccc2)c2ccccc2)CC1	x	x	x	x	n	x	x
CCSc1ccc(-c2cc(NC=O)c3ncc(-c4cccc(C(=O)N(C)C)c4)n3c2)cc1	x	10	n	n	n	9.1	n
CC(=O)Nc1cc(-c2ccc(F)cc2)cn2c(-c3ccc(F)cc3)cnc12	x	25	n	n	n	15	n
Cc1ccc(-n2c(SCc3cccc(F)c3)nc3ccccc3c2=O)cc1	x	x	x	x	n	x	x
Cc1ccc(C2(C)NC(=O)N(CC(=O)Nc3ccc(-c4nc5ccc(C)cc5s4)cc3)C2=O)cc1 (centres undefined)	n	n	n	n	n	x	x
O=C1c2ccccc2C2Cc3nnccc3CN12 (centres undefined)	x	x	x	x	n	x	x
Cc1cc(C)c2nc(Nc3nc(-c4ccccc4)cc(=O)[nH]3)nc(C)c2c1	n	27	n	n	n	17	n
COc1ccc(/C=N/OCC(=O)N=Nc2c(O)[nH]c3ccc(Br)cc23)cc1OC	n	n	n	n	n	x	x
CCOC(=O)C1=C(C(=O)OCC)C2N(Cc3ccc(C#N)cc3)c3ccccc3[C@@]23C[C@@H](C(=O)OC)N(S(=O)(=O)c2c(C)noc2C)C3=N1 (some centres undefined)	x	x	x	x	n	x	x
COc1ccc(CN2C(=O)[C@]3(NCCc4c3[nH]c3ccc(OC)cc43)c3cc(Br)ccc32)cc1	x	x	x	x	n	x	x
COc1cc(-c2cc(NC(C)=O)c3ncc(-c4ccc(F)cc4)n3c2)cc(OC)c1OC	x	12	n	n	n	8.6	n
SMILES	ATG4B inh	MC4R barr agon	MPTP inh	MC4R antagonist	SMARCA2 activ	MC4R barr ag	MOR-DOR barr ag
COc1cccc(NC(=O)Cn2cc(C=O)c3ccccc32)c1	n	n	n	n	n	x	x
COc1nc2c(C)cccc2cc1-c1noc(-c2ccco2)n1	n	14	n	n	n	n	n
N#Cc1ccc(-c2ccc(F)cc2)nc1Oc1ccccc1	n	n	n	n	n	x	x
Nc1[nH]c(C(=O)c2ccc(Br)cc2)c(-c2ccc(Cl)cc2)c1C(=O)NCCc1c[nH]c2ccccc12	x	x	x	x	n	x	x
COc1cc(/C=C/C=C2/CC/C(=C/C=C/c3ccc(O)c(OC)c3)C2=O)ccc1O	n	n	n	n	n	x	x
COC(=O)[C@]12C[C@H](CC(=O)NCCCN3CCCC3=O)C(=O)N(Cc3ccc(Cl)cc3Cl)C1=C[C@H](C(C)C)O[C@@H]2C1CC1	x	x	x	x	n	x	x
Cc1ccc(CSc2nnc(SCC(=O)N/N=C/c3c[nH]c4ccccc34)s2)cc1	n	12	n	n	n	13	18
CCOc1ccccc1-c1nc(-c2ccc(NC(=O)Cc3ccc(OC)cc3)cc2)no1	n	21	n	n	n	25	21
CCOC(=O)N(C)[C@H]1C[C@H]2c3cc(-c4ccccc4C)ccc3CCN2C[C@H]1[C@H](C)O	x	x	x	x	n	x	x
O=C(c1ccc2c(=O)n(Cc3ccc(Cl)cc3)c(=S)[nH]c2c1)N1CCCC1	n	n	n	n	n	x	x
COC(=O)[C@]12C[C@H](CC(=O)N3CCCCC3)C(=O)N(Cc3ccco3)C1=C[C@H](C1CCCC1)O[C@@H]2C	x	x	x	x	n	x	x
C=CCn1c(SCC(=O)O)nnc1-c1ccco1	x	x	x	x	n	x	x
CC1CCN(S(=O)(=O)c2ccc(NC(=O)Cn3nnc(-c4ccccc4F)n3)cc2)CC1	n	12	n	n	n	15	n
CC(C)(C)NC(=O)C(c1cccc2ccccc12)n1c(=O)c(-c2cc3ccccc3[nH]2)nc2ccccc21 (centres undefined)	x	x	n	x	n	x	x
C[C@@H]1COc2cc(Br)ccc2S(=O)(=O)N1Cc1cn(Cc2ccc(Cl)cc2)nn1	x	x	x	x	n	x	x
Cc1ccc(C)c(OCc2ccc(C(=O)NN)o2)c1	n	15	n	n	n	n	n
O=C(CCSc1nnc2ccc3ccccc3n12)Nc1ccc(F)cc1	n	39	n	n	n	n	n
CC(=O)Nc1cc(-c2ccccc2N(C)C)cn2c(-c3cccc(C(F)(F)F)c3)cnc12	x	15	n	n	n	11	n
O=C(Nc1cccc(Cl)c1)N1CCN(C/C=C/c2ccccc2)CC1	n	9.6	n	n	n	n	n
Cc1nn(CCC(=O)O)c2nc(-c3cccnc3)cc(C(F)(F)F)c12	n	n	n	n	n	x	x
C=CCn1c(SCc2nc3ccccc3c(=O)[nH]2)nc2ccccc2c1=O	n	n	n	n	n	x	x

High-throughput results: PubChem BioAssay, several laboratories
